{"source": "ChEMBL document CHEMBL5126672", "about": "“Discovery of κ Opioid Receptor (KOR)-Selective d-Tetrapeptides with Improved In Vivo Antinociceptive Effect after Peripheral Administration” (ACS Med Chem Lett, 2022)", "key": {"[1]": {"target": "T1, Kappa-type opioid receptor (Cavia porcellus, UniProt P41144)", "T1 sequence (P41144 whole entry)": "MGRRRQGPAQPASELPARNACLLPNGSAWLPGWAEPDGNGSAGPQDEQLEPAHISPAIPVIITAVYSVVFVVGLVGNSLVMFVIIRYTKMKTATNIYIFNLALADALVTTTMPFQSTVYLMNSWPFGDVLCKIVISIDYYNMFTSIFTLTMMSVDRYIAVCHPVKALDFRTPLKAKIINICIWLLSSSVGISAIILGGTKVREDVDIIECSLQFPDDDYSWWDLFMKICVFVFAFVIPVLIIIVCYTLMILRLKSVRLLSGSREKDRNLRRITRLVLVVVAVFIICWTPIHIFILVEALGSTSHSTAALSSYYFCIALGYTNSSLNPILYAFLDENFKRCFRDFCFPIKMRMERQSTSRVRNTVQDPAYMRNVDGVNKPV", "experiment": "Displacement of [3H]-HS665 from KOR in guinea pig brain membranes", "assay_type": "cell membranes, Membrane"}, "[2]": {"target": "Kappa-type opioid receptor (Cavia porcellus) (UniProt P41144)", "sequence (P41144 whole entry)": "as above", "experiment": "(§1) Agonist activity at KOR in guinea pig brain membranes assessed as stimulation of [35S]GTPgammaS binding measured after 1 hr by liquid scintillation counting analysis", "assay_type": "functional, cell membranes", "conditions": "Membrane, filed as agonist, DDE = dose-dependent effect"}, "[3]": {"target": "T1, Kappa-type opioid receptor", "experiment": "as §1", "assay_type": "functional, cell membranes, Membrane"}, "Mus musculus [4]": {"system": "Mus musculus", "experiment": "Antinociceptive activity in CD-1 mouse assessed as maximum possible effect at 10 nmol, icv measured after 15 to 120 mins by tail-flick test", "assay_type": "functional, organism-based", "conditions": "time 15-120 min", "in_short": "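Tail flick test in mice after intracerebroventricular injection of 10 nmol/mouse, with vehicle-treated and U50,488H control groups. Antinociception was expressed as maximum possible effect. N = 7 per group.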"}, "Mus musculus [5]": {"system": "Mus musculus", "experiment": "Antinociceptive activity in CD-1 mouse assessed as maximum possible effect at 20 umol/kg, iv measured after 15 to 120 mins by tail-flick test", "assay_type": "functional, organism-based", "conditions": "dose 20.0 µmol/kg, time 15-120 min", "in_short": "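Intravenous dosing at 20 μmol/kg in mice, followed by tail flick testing with antinociception expressed as maximum possible effect. Vehicle-treated animals served as controls. N = 8.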"}, "Mus musculus [6]": {"system": "Mus musculus", "experiment": "Antinociceptive activity in formalin-induced CD-1 mouse model of nociception assessed as reduction in total time spent in paw licking during early phase at 100 nmol, sc pretreated for 15 mins followed by formalin challenge measured up to 10 mins by formalin test", "assay_type": "functional, organism-based", "conditions": "time 25.0 min", "in_short": "(§2)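 Subcutaneous injection into the mouse paw at 100 nmol/mouse, given 15 min before formalin challenge. Nociceptive behaviour was scored in the early and late phases against vehicle and U50,488H groups. Analysis used one-way ANOVA with Tukey's multiple comparisons test.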"}, "Mus musculus [7]": {"system": "Mus musculus", "experiment": "Antinociceptive activity in formalin-induced CD-1 mouse model of nociception assessed as reduction in total time spent in paw licking during late phase at 100 nmol, sc pretreated for 15 mins followed by formalin challenge measured after 10 to 40 mins by formalin test", "assay_type": "functional, organism-based", "conditions": "time 15-55 min", "in_short": "as §2"}, "[8]": {"experiment": "Cmax in C57/BL6 mouse plasma at 13.9 mg/kg, iv administered via bolus by LC-MS/MS analysis", "assay_type": "ADME, organism-based", "parameters": "dose 13.9 mg/kg, route iv", "in_short": "(§3)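 Single intravenous bolus given to mice. Plasma concentrations were measured, and noncompartmental analysis gave Cmax, Tmax, t1/2 and AUC extrapolated to infinity. The calibration range was 10–1000 nM, with correlation coefficient >0.99 and the curve fit with 1/x2 weighting.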"}, "[9]": {"experiment": "Tmax in C57/BL6 mouse plasma at 13.9 mg/kg, iv administered via bolus by LC-MS/MS analysis", "assay_type": "ADME, organism-based", "in_short": "as §3"}, "[10]": {"experiment": "Half life in C57/BL6 mouse plasma at 13.9 mg/kg, iv administered via bolus by LC-MS/MS analysis", "assay_type": "ADME, organism-based", "in_short": "as §3"}, "[11]": {"experiment": "AUC (infinity) in C57/BL6 mouse plasma at 13.9 mg/kg, iv administered via bolus by LC-MS/MS analysis", "assay_type": "ADME, organism-based", "parameters": "time infinity, dose 13.9 mg/kg, route iv", "in_short": "as §3"}, "[12]": {"experiment": "Drug uptake in C57/BL6 mouse brain at 13.9 mg/kg, iv administered via bolus by LC-MS/MS analysis", "assay_type": "ADME, organism-based", "conditions": "in vivo, BLD = below limit of detection", "in_short": "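Single intravenous bolus given to mice. Brain homogenates were analysed for drug exposure against a calibration curve spanning 10–1000 nM, fit with 1/x2 weighting.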"}}, "note": "Calls of active or inactive are those of the source. The calls are words filed in the database; no cut-off is given here. Square brackets hold non-standard residues; d marks the D form. Peptide text beside a SMILES is read from it. dNle = CCCC[C@@H](N)C(=O)O"}
{"smiles": "CCCC[C@@H](NC(=O)[C@@H](Cc1ccccc1)NC(=O)[C@H](N)Cc1ccc(O)cc1)C(=O)N[C@H](CCCNC(=N)N)C(N)=O", "values": [{"measurement": "Ki", "setting": "[1]", "result": 1.11, "unit": "nM"}, {"measurement": "Activity", "setting": "[2]", "result": "Dde"}, {"measurement": "EC50", "setting": "[3]", "result": 9550, "unit": "nM"}]}
{"smiles": "CCCC[C@@H](NC(=O)[C@@H](Cc1ccc(F)cc1)NC(=O)[C@H](N)Cc1ccccc1)C(=O)N[C@H](CCCNC(=N)N)C(N)=O", "values": [{"measurement": "Ki", "setting": "[1]", "result": 0.92, "unit": "nM"}, {"measurement": "EC50", "setting": "[3]", "result": 955, "unit": "nM"}, {"measurement": "Activity", "setting": "Mus musculus [4]", "result": "Active"}, {"measurement": "Activity", "setting": "Mus musculus [5]", "result": "Active"}, {"measurement": "Activity", "setting": "Mus musculus [6]", "result": "Active"}, {"measurement": "Activity", "setting": "Mus musculus [7]", "result": "Active"}, {"measurement": "Cmax", "setting": "[8]", "result": 109, "unit": "nM"}, {"measurement": "Tmax", "setting": "[9]", "result": 15, "unit": "min"}, {"measurement": "half-life", "setting": "[10]", "result": 20.6, "unit": "min"}, {"measurement": "AUC(0-inf)", "setting": "[11]", "result": 0.0842, "unit": "µM·h"}, {"measurement": "Drug uptake", "setting": "[12]", "result": "Bld"}]}
{"smiles": "Oc1cccc(CCN(CCc2ccccc2)CC2CCC2)c1", "values": [{"measurement": "Ki", "setting": "[1]", "result": 1.91, "unit": "nM"}]}
{"smiles": "CCCC[C@@H](NC(=O)[C@@H](Cc1ccccc1)NC(=O)[C@H](N)Cc1ccccc1)C(=O)N[C@H](CCCNC(=N)N)C(N)=O", "note": "(H-[dF][dF][dNle][dR]-NH2)", "values": [{"measurement": "Ki", "setting": "[1]", "result": 2.33, "unit": "nM"}, {"measurement": "EC50", "setting": "[3]", "result": 26.3, "unit": "nM"}, {"measurement": "Activity", "setting": "Mus musculus [4]", "result": "Active"}, {"measurement": "Cmax", "setting": "[8]", "result": 93, "unit": "nM"}, {"measurement": "Tmax", "setting": "[9]", "result": 5, "unit": "min"}, {"measurement": "half-life", "setting": "[10]", "result": 12.7, "unit": "min"}, {"measurement": "AUC(0-inf)", "setting": "[11]", "result": 0.0364, "unit": "µM·h"}, {"measurement": "Drug uptake", "setting": "[12]", "result": "Bld"}]}
{"smiles": "CCCC[C@@H](NC(=O)[C@H]1Cc2ccccc2CN1C(=O)[C@H](N)Cc1ccccc1)C(=O)N[C@H](CCCNC(=N)N)C(N)=O", "values": [{"measurement": "Ki", "setting": "[1]", "result": 3.63, "unit": "nM"}, {"measurement": "EC50", "setting": "[3]", "result": 7.94, "unit": "nM"}]}
{"smiles": "CCCC[C@@H](NC(=O)[C@@H](Cc1cccc(F)c1)NC(=O)[C@H](N)Cc1ccccc1)C(=O)N[C@H](CCCNC(=N)N)C(N)=O", "values": [{"measurement": "Ki", "setting": "[1]", "result": 3, "unit": "nM"}, {"measurement": "Activity", "setting": "[2]", "result": "Dde"}, {"measurement": "EC50", "setting": "[3]", "result": 1860, "unit": "nM"}, {"measurement": "Activity", "setting": "Mus musculus [4]", "result": "Active"}, {"measurement": "Activity", "setting": "Mus musculus [6]", "result": "Active"}, {"measurement": "Activity", "setting": "Mus musculus [7]", "result": "Active"}]}
{"smiles": "CCCC[C@@H](NC(=O)[C@@H](Cc1ccccc1)NC(=O)[C@H](N)Cc1c[nH]c2ccccc12)C(=O)N[C@H](CCCNC(=N)N)C(N)=O", "values": [{"measurement": "Ki", "setting": "[1]", "result": 3.07, "unit": "nM"}, {"measurement": "Activity", "setting": "[2]", "result": "Dde"}, {"measurement": "EC50", "setting": "[3]", "result": 5.13, "unit": "nM"}]}
{"smiles": "CCCC[C@@H](NC(=O)[C@@H](Cc1ccccc1)NC(=O)[C@H](N)Cc1ccccc1F)C(=O)N[C@H](CCCNC(=N)N)C(N)=O", "values": [{"measurement": "Ki", "setting": "[1]", "result": 4.35, "unit": "nM"}, {"measurement": "EC50", "setting": "[3]", "result": 1350, "unit": "nM"}, {"measurement": "Activity", "setting": "Mus musculus [4]", "result": "Active"}, {"measurement": "Activity", "setting": "Mus musculus [6]", "result": "Active"}, {"measurement": "Activity", "setting": "Mus musculus [7]", "result": "Active"}]}
{"smiles": "CCCC[C@@H](NC(=O)[C@@H](Cc1ccccc1)NC(=O)[C@H](N)Cc1cccc(F)c1)C(=O)N[C@H](CCCNC(=N)N)C(N)=O", "values": [{"measurement": "Ki", "setting": "[1]", "result": 1.28, "unit": "nM"}, {"measurement": "Activity", "setting": "[2]", "result": "Dde"}, {"measurement": "EC50", "setting": "[3]", "result": 22.4, "unit": "nM"}, {"measurement": "Activity", "setting": "Mus musculus [4]", "result": "Active"}, {"measurement": "Activity", "setting": "Mus musculus [5]", "result": "Active"}, {"measurement": "Activity", "setting": "Mus musculus [6]", "result": "Active"}, {"measurement": "Activity", "setting": "Mus musculus [7]", "result": "Active"}]}
